Yeast fitness data for 167 variants are collected here from the RNAGym collection of RNA variant scans (doi:10.1126/science.aae0568).

Variants at the floor of the assay were thinned out.

The chains are these.
B1: tRNA (parent)
chain: GUUCCGUUGGCGUAAUGGUAACGCGUCUCCCUCCUAAGGAGAAGACUGCGGGUUCGAGUCCCGUACGGAACG

Variants of B1 are the subject of this series. Nature of the series: yeast fitness relative to wild type (ratio to wild type); higher = fitter; tRNA-Arg(CCU), competitive growth, 37 C, YPD. In short, it runs like this: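 Gene amplicons from the start population and from each of six end populations were read by 100-nucleotide paired-end sequencing. Those end populations came from pooled Saccharomyces cerevisiae strains carrying tRNA-Arg(CCU) gene variants at the native locus, competed in YPD at 37°C for 24 hours. Fitness relative to wild type was worked out from changes in genotype frequencies. Genotypes needed ≥ 100 starting reads, and estimates < 0.5 were set to 0.5.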
For the variant U7A G12C C34U C66G, the yeast fitness is at most 0.5. In the case of U7A A43U it was 0.622; in that of U7A A57U, 0.572. The value for U7A C60A was 0.577; that for U7A C34U C49A was at most 0.5; that for U7A C61U was 0.66. The value for U7A C11U A36U G58C was at most 0.5; that for U7A G12C C27G C31A C46A was at most 0.5. For U7A C62A A69G A70G, the yeast fitness was at most 0.5. In the case of U7A C27G C34G U54A it was at most 0.5; in that of U7A C49U A65C, 0.711. The value for U7A G9A G17A C24A was at most 0.5. The value for U7A A42G G68C was at most 0.5. In the case of U7A G10A A20C C29A C55G G63C, the yeast fitness is at most 0.5.

As to U7A C29G A36C C62A, the yeast fitness is at most 0.5. The value for U7A A69U was 0.759; that for U7A C34U A65G C66G was at most 0.5. In the case of U7A G44C C61A C62U C66U it was at most 0.5; in that of U7A A42G, 0.655; in that of U7A C27U U28C, at most 0.5.

In the case of U7A C29A G58A C61G A70U, the yeast fitness stood at 0.665.

Consider U7A C46G C61U, for which the yeast fitness came to 0.601. The value for U7A C22A A57C was at most 0.5. In the case of U7A C11A C30U U32A it was at most 0.5. The value for U7A C11U U16A G25A was at most 0.5. Turning to U7A C34G C62U G68C, the yeast fitness was 0.559.

For the variant U7A G17C G51A, the yeast fitness is at most 0.5. In the case of U7A C11U C30U U59A A69C it was at most 0.5. The value for U7A C11U C49A was 0.614. In the case of U7A C27G C34U it was at most 0.5. Regarding U7A A40C, the yeast fitness came out at 0.724. The value for U7A A40U was 0.714; that for U7A G38A A42U G51A U53G C60G was at most 0.5; that for U7A C11G A36U C49U was at most 0.5.

U7A C46A C66A: the yeast fitness is at most 0.5. For the variant U7A C34U C66G, the yeast fitness was at most 0.5.

Take U7A G9A U13A: the yeast fitness came out at 0.6.

For the variant U7A G10C C22U C27G C66U, the yeast fitness is at most 0.5. The value for U7A G10A C55U C61G A65G G68A was at most 0.5. On to U7A C24U C46A, for which the yeast fitness is 0.567. The value for U7A G58A was 0.635. For the variant U7A C30A, the yeast fitness was 0.669. U7A G9C G17C G48A A69C: the yeast fitness was at most 0.5. The value for U7A C30U C33U C46U G68U was at most 0.5; that for U7A G25C C27G C31U A45U U64C was at most 0.5; that for U7A G50A C60G U64G was at most 0.5.

As for U7A G10C C27G U32A, the yeast fitness is at most 0.5. The value for U7A G12C A57C was at most 0.5; that for U7A G10A A20C C29A was 0.543; that for U7A G10A A15U was 0.568. For U7A C34A G56C, the yeast fitness stood at 0.541. In the case of U7A C60G A70C it was at most 0.5; in that of U7A G10C C30G C46U, at most 0.5. In the case of U7A C55A it was 0.571; in that of U7A C55U, 0.555.

Regarding U7A G17A C24U C34A A40G C61U A69U, the yeast fitness is at most 0.5. The value for U7A C29G A70C was at most 0.5; that for U7A G10C C22U C27G was 0.577; that for U7A C22U C66G G68C was at most 0.5. In the case of U7A A65U it was 0.996; in that of U7A C34A G56C A65G, at most 0.5; in that of U7A C11U G17C C30G A37C G48C G51A, at most 0.5. As for U7A C30U C46U C55G, the yeast fitness is at most 0.5.

With U7A C66U, the yeast fitness came out at 0.762.

As for U7A A45C, the yeast fitness was 0.737. The value for U7A C22G C30U A37G was at most 0.5; that for U7A C55G G58C was at most 0.5. The value for U7A C27U C29U was at most 0.5.

As to U7A G10C, the yeast fitness came to 0.617.

Regarding U7A G10U, the yeast fitness came out at 0.614. Consider U7A A70C, for which the yeast fitness stood at 0.817. The value for U7A G51A G52A was 0.536. As for U7A C22A C31G U32G A42G G52A C62A, the yeast fitness is at most 0.5. With U7A C22G C30U A37G C55A, the yeast fitness was at most 0.5.

Consider U7A C33U A42C U64C A70G, for which the yeast fitness is at most 0.5. For the variant U7A C46U U59C C62G A65U, the yeast fitness was at most 0.5. The value for U7A G12A C30U was at most 0.5; that for U7A G9C was 0.674; that for U7A G39A A45G U47G was 0.623. The value for U7A G41A was 0.634. As to U7A G23C A45G C60G, the yeast fitness is at most 0.5. The value for U7A C29U C61U G68C was 0.582. The value for U7A C27A G50C was at most 0.5. In the case of U7A G44C C66U it was at most 0.5; in that of U7A G18A, 0.689; in that of U7A C30A G51A, at most 0.5.

On to U7A C34G, for which the yeast fitness was found to be 0.543. In the case of U7A C34G A70U it was at most 0.5; in that of U7A G10A C30A A43C C66U, 0.553.

Turning to U7A C27U, the yeast fitness amounted to 0.666.

In the case of U7A C27A, the yeast fitness amounted to 0.665. In the case of U7A G9C A40C C62A it was at most 0.5.

Consider U7A G10C C27G U32A G56A A57U, for which the yeast fitness was at most 0.5. Consider U7A G23C C46G G51C U53A, for which the yeast fitness is at most 0.5.

U7A C34G U59G G68U: the yeast fitness is at most 0.5. In the case of U7A G23C C66U it was at most 0.5; in that of U7A G51A G52A A70G, at most 0.5. In the case of U7A G52A A69C it was at most 0.5; in that of U7A C29G, at most 0.5; in that of U7A C30U G39A A40G G67A, at most 0.5. In the case of U7A G23A C55A C61A it was at most 0.5; in that of U7A C11G C29U, 0.555. For the variant U7A C49U, the yeast fitness was determined as 0.738. In the case of U7A G25A C31U it was 0.568; in that of U7A G41A C61A, at most 0.5. In the case of U7A C29G G50A U64C it was at most 0.5. In the case of U7A C29U C31A it was at most 0.5; in that of U7A C46G A70U, 0.642; in that of U7A C11G A40U A42C, at most 0.5.

Turning to U7A C29G A36C, the yeast fitness came out at 0.566. The value for U7A G9C G17C C61U C62G A65C was at most 0.5; that for U7A G50C A57C C61U was at most 0.5; that for U7A C31U C34G was at most 0.5.

As for U7A G12C C27G C31A C46A C62G, the yeast fitness is at most 0.5. In the case of U7A G9A C24A it was at most 0.5.

Take U7A G9C C24A A43U G52A C60G A69U A70C: the yeast fitness was at most 0.5.

Regarding U7A A40U A45G C46U, the yeast fitness was at most 0.5.

Turning to U7A A37U C49U C55U A57C C61U, the yeast fitness was found to be 0.934. As to U7A G9C A15G G23A U53A, the yeast fitness turned out to be 0.505. In the case of U7A G9C G17C G48A G68C it was at most 0.5; in that of U7A G10C C30G A36U, at most 0.5. In the case of U7A C34G G39A it was at most 0.5; in that of U7A C29U C62U, at most 0.5; in that of U7A C22U, 0.798. The value for U7A G9C A40C U47C was at most 0.5; that for U7A C11A A21C C29U C49U was 0.544. In the case of U7A C46G C66G, the yeast fitness is 0.547. In the case of U7A C22U U28A C29G C33A A42U A70U, the yeast fitness was at most 0.5. The value for U7A G17A U59A was at most 0.5; that for U7A C24U C33A was at most 0.5.

U7A G50A C62U A69C: the yeast fitness worked out at 0.614. The value for U7A C27U C29U G63A was 0.598. The value for U7A G9C C30U C34G G68C was 0.56.

With U7A C31U A40U, the yeast fitness is at most 0.5. The value for U7A G10A C33A A36C A69U was at most 0.5; that for U7A C22G C30U U32C A37G A70G was at most 0.5. The value for U7A G25C C27G C31U A45U C62U U64C was at most 0.5.

U7A C11G C60A: the yeast fitness was at most 0.5. The value for U7A G9C A40C was 0.623.

U7A C29G C34G A36G U54C A57G: the yeast fitness is at most 0.5. In the case of U7A G44A it was 0.755. The value for U7A G44C was 0.718; that for U7A C33A A45C G68A was at most 0.5; that for U7A C31A was 0.634. In the case of U7A C49A A69C it was at most 0.5. In the case of U7A C27U A69C, the yeast fitness is 0.649.

With U7A C22G C30U A37G A70G, the yeast fitness was 0.563. The value for U7A C33U G51C was 0.559; that for U7A C24G C31U C55A was at most 0.5; that for U7A C31U A40U G67C was at most 0.5. The value for U7A G9A U13A G48A U54G C61A was at most 0.5; that for U7A G9C C24A A43U G52A was at most 0.5. Regarding U7A C33A A45C, the yeast fitness was found to be 0.54. The value for U7A A37U G50A U53C C62A A69U was at most 0.5; that for U7A G23A C24U U35A C60A was 0.632. In the case of U7A G17A A45C U47A G50A it was at most 0.5; in that of U7A G10C C31G G67U, at most 0.5. Regarding U7A G9C U13C G58C A65C A69G, the yeast fitness is at most 0.5. As for U7A A45C U47C C55U A65C A69C, the yeast fitness was at most 0.5.

Regarding U7A G9C G17C, the yeast fitness was found to be 0.55. As to U7A C24G C55G, the yeast fitness was at most 0.5. On to U7A C34A G56C G68C, for which the yeast fitness was at most 0.5.

As to U7A G23A G68U, the yeast fitness was at most 0.5.

For U7A G38A G52C A57C, the yeast fitness was at most 0.5. In the case of U7A C29U C31A A65C it was 0.655; in that of U7A G12A, 0.783; in that of U7A G10C G41A, at most 0.5.
